The values that follow come from ChEMBL document CHEMBL3244412, “Benzopyrones. 14. Synthesis and antiallergic properties of some N-tetrazolylcarboxamides and related compounds” (1978).

A short description of experiment [1]: Antianaphylactic activity in rat mast cells assessed as inhibition of DNP-ovalbumin-induced histamine release after 15 mins by superfusion assay. The class given is functional. To be noted: Mast cell, 0.25 h, read-out: ED50 (the source's name). The procedure, abridged: (§1)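 Peritoneal and pleural cells from male albino rats were washed, sensitized with 1:10 rat reaginic anti-DNP-ovalbumin serum for 2 h at 37 °C, and resuspended at 1.2-1.7 × 10⁵ mast cells/mL. Compound and DNP-ovalbumin were added together and incubated for 15 min at 37 °C. Supernatant (free) and lysed-cell (residual) histamine were assayed by guinea pig ileum superfusion bioassay. Inhibition of net histamine release was used to derive EC50 from dose ranging against the reference compound.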

Experiment [2] deals with Rattus norvegicus. Briefly: Antiallergic activity in rat assessed as inhibition of DNP-ovalbumin-induced passive cutaneous anaphylaxis at 1 mg/kg, iv after 30 mins relative to control. The class given is functional. Particulars: for inhibition in vivo at 1 mg/kg: Rattus norvegicus, iv, 0.5 h. The procedure, abridged:
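Female albino rats (groups of four) were shaved and sensitized by dorsal intradermal injection of 0.1 mL diluted rat reaginic anti-DNP-ovalbumin serum, raised with Bordetella pertussis adjuvant. After 48 h they were challenged iv with 2 mg DNP-ovalbumin in 0.5 mL 1% Evans blue/saline, with the compound given iv in aqueous solution at the same time. After 30 min, skin weals were scored visually on a 5-point scale; % inhibition was taken versus vehicle controls.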

The nature of experiment [3]: Antianaphylactic activity in rat mast cells assessed as inhibition of DNP-ovalbumin-induced histamine release after 15 mins by superfusion assay relative to 4-oxo-N-(5-tetrazolyl)-4H-l-benzopyran-2-carboxamide. The class given is functional, Mast cell. The procedure, abridged:
as §1

In brackets after ≈: the same amount, converted by molar mass.

What is called inhibition in vivo is how much of the control response was suppressed. Take `N#Cc1ccc2oc(C(=O)Nc3nnn[nH]3)cc(=O)c2c1`: the EC50 in experiment [1] was found to be 2.3 µg/mL (≈ 8.15 µM). Also, the inhibition in vivo at 1 mg/kg in experiment [2] was 100%. Further, the “fold change (potency relative to reference compound)” value in experiment [3] stood at 0.03.
On the same counts, the results for `O=C(O)CCCCCNC(=O)c1cc(=O)c2ccccc2o1` are above 18 µg/mL, 0% and below 0.005.
On the same counts, the results for `O=C(O)CCNC(=O)c1cc(=O)c2ccccc2o1` are above 18 µg/mL, 0% and below 0.005.
On the same counts, the results for `CCOC(=O)C(=O)Nc1ccc2oc(C(=O)OCC)cc(=O)c2c1` are 12 µg/mL (≈ 36 µM), 65% and 0.005.
For `O=C(Nc1nnn[nH]1)c1oc2ccccc2c(=O)c1NCCO`, in experiment [1], the EC50 is 0.085 µg/mL (≈ 0.269 µM). Besides, the inhibition in vivo at 1 mg/kg in experiment [2] is 100%. Besides, in experiment [3], the “fold change (potency relative to reference compound)” value is listed as 0.18.
The matching figures for `NC(=O)c1cc(=O)c2ccc(O)c(N)c2o1`: above 18 µg/mL, 15% and below 0.005.
As to `CN1CCN(C(=O)c2cc(=O)c3ccccc3o2)CC1.Cl`, the EC50 in experiment [1] was above 18 µg/mL. Moreover, in experiment [2], the inhibition in vivo at 1 mg/kg was 0%. Moreover, the “fold change (potency relative to reference compound)” value in experiment [3] is recorded as below 0.005.
On the same counts, the results for `Cc1ccc2oc(C(=O)Nc3nnn[nH]3)cc(=O)c2c1` are 0.075 µg/mL (≈ 0.277 µM), 75% and 1.2.
Take `Cc1ccc2oc(C(=O)O)c(-c3ccccc3)c(=O)c2c1`: the EC50 in experiment [1] was above 18 µg/mL. In addition, the inhibition in vivo at 1 mg/kg in experiment [2] is 0%. In experiment [3], the “fold change (potency relative to reference compound)” value was below 0.005.
The matching figures for `O=C(Nc1nnn[nH]1)c1oc2ccccc2c(=O)c1Cl`: 0.8 µg/mL (≈ 2.74 µM), 75% and 0.11.
On the same counts, the results for `O=C(O)CNC(=O)c1ccc2oc(C(=O)NCC(=O)O)cc(=O)c2c1` are above 18 µg/mL, 10% and below 0.005.
The matching figures for `Cc1ccc2oc(C(=O)Nc3nnn[nH]3)c(-c3ccccc3)c(=O)c2c1`: 8 µg/mL (≈ 23 µM), 50% and 0.005.
With `CN1CCN(C(=O)/C=C/c2coc3ccccc3c2=O)CC1`, the EC50 in experiment [1] was above 18 µg/mL. Also, the inhibition in vivo at 1 mg/kg in experiment [2] worked out at 0%. In addition, in experiment [3], the “fold change (potency relative to reference compound)” value is given as below 0.005.
As for `O=C(Nc1nnn[nH]1)c1ccc2oc(C(=O)Nc3nnn[nH]3)cc(=O)c2c1`, the EC50 in experiment [1] turned out to be 0.55 µg/mL (≈ 1.49 µM). Besides, the inhibition in vivo at 1 mg/kg in experiment [2] was found to be 100%. In experiment [3], the “fold change (potency relative to reference compound)” value was found to be 0.1.
On the same counts, the results for `O=C(Nc1nnn[nH]1)c1cc(=O)c2cc(Cl)ccc2o1` are 0.75 µg/mL (≈ 2.57 µM), 65% and 0.12.
As to `Cn1nnc(NC(=O)c2cc(=O)c3ccccc3o2)n1`, in experiment [2], the inhibition in vivo at 1 mg/kg is 25%.
As to `COc1ccc2c(=O)cc(C(=O)Nc3nnn[nH]3)oc2c1`, the EC50 in experiment [1] is 0.048 µg/mL (≈ 0.167 µM). Also, the inhibition in vivo at 1 mg/kg in experiment [2] was 75%. The “fold change (potency relative to reference compound)” value in experiment [3] worked out at 1.8.
The matching figures for `Cc1oc2ccc(S(=O)(=O)Nc3nnn[nH]3)cc2c(=O)c1C`: above 18 µg/mL, 20% and below 0.005.
The matching figures for `O=C(NCCO)c1ccc2oc(C(=O)NCCO)cc(=O)c2c1`: above 18 µg/mL, 15% and below 0.005.
On the same counts, the results for `CN(C(=O)c1cc(=O)c2ccccc2o1)c1nnn[nH]1` are above 18 µg/mL, 0% and below 0.005.
As to `Cc1ccc2c(=O)cc(C(=O)Nc3nnn[nH]3)oc2c1`, the EC50 in experiment [1] turned out to be 0.58 µg/mL (≈ 2.14 µM). In experiment [2], the inhibition in vivo at 1 mg/kg came to 75%. For the same compound, the “fold change (potency relative to reference compound)” value in experiment [3] was determined as 0.19.
As for `O=C(/C=C/c1coc2ccccc2c1=O)Nc1nnn[nH]1`, the EC50 in experiment [1] worked out at 6 µg/mL (≈ 21.2 µM). The inhibition in vivo at 1 mg/kg in experiment [2] was 65%. For the same compound, the “fold change (potency relative to reference compound)” value in experiment [3] is reported as below 0.005.
The matching figures for `O=C(Nc1nnn[nH]1)c1cc(=O)c2cc([N+](=O)[O-])ccc2o1`: 5.5 µg/mL (≈ 18.2 µM), 15% and 0.01.
The matching figures for `CCOC(=O)c1cc(=O)c2cc(NC(=O)Cc3nnn[nH]3)ccc2o1`: 11 µg/mL (≈ 32 µM), 65% and 0.005.
On the same counts, the results for `COc1ccc2c(=O)c(-c3ccccc3)c(C(=O)Nc3nnn[nH]3)oc2c1` are above 18 µg/mL, 25% and below 0.005.
Consider `Cc1ccc2c(=O)cc(C(=O)Nc3nnn[nH]3)oc2c1.NCCO`, for which the EC50 in experiment [1] stood at 0.16 µg/mL. In experiment [2], the “inhibition (INH)” value is 80%. The “fold change (potency relative to reference compound)” value in experiment [3] was 0.75.
Take `O=C(Nc1nnn[nH]1)c1coc2ccccc2c1=O`: the EC50 in experiment [1] came to 0.033 µg/mL (≈ 0.128 µM). Besides, the inhibition in vivo at 1 mg/kg in experiment [2] amounted to 65%. Besides, the “fold change (potency relative to reference compound)” value in experiment [3] worked out at 0.48.
The matching figures for `CNc1c(C(=O)Nc2nnn[nH]2)oc2ccccc2c1=O`: 0.4 µg/mL (≈ 1.4 µM), 100% and 0.04.
On the same counts, the results for `NCCCO.O=C(Nc1nnn[nH]1)c1oc2ccccc2c(=O)c1NCCCO` are 0.024 µg/mL, 100% and 0.67.
Turning to `Cn1nnnc1NC(=O)c1cc(=O)c2ccccc2o1`, in experiment [1], the EC50 was above 18 µg/mL. Further, the inhibition in vivo at 1 mg/kg in experiment [2] was determined as 0%. Besides, the “fold change (potency relative to reference compound)” value in experiment [3] is reported as below 0.005.
The matching figures for `NC(=O)c1cc(=O)c2cc(N)ccc2o1`: above 18 µg/mL, 10% and below 0.005.
With `O=C(Nc1nnn[nH]1)c1cc(=O)c2ccc(O)cc2o1`, the EC50 in experiment [1] is 0.11 µg/mL (≈ 0.403 µM). Besides, the inhibition in vivo at 1 mg/kg in experiment [2] stood at 65%. In experiment [3], the “fold change (potency relative to reference compound)” value turned out to be 0.77.
On the same counts, the results for `CN1CCN(C(=O)c2coc3ccccc3c2=O)CC1.Cl` are 14 µg/mL, 20% and 0.007.
On the same counts, the results for `O=c1c(/C=N/O)coc2ccccc12` are above 18 µg/mL, 25% and 0.0006.
The matching figures for `O=C(Nc1nnn[nH]1)c1coc(=O)c2ccccc12`: above 18 µg/mL, 0% and below 0.005.
For the compound `O=C(Nc1nccs1)c1cc(=O)c2ccccc2o1`, in experiment [1], the EC50 is above 18 µg/mL. The inhibition in vivo at 1 mg/kg in experiment [2] worked out at 15%. Moreover, the “fold change (potency relative to reference compound)” value in experiment [3] was below 0.005.
In the case of `O=C([O-])c1cc(=O)c2c(OCC(O)COc3cccc4oc(C(=O)[O-])cc(=O)c34)cccc2o1.[Na+].[Na+]` [CROMOLYN SODIUM], in experiment [1], the EC50 came to 2.55 µg/mL. Besides, in experiment [2], the inhibition in vivo at 1 mg/kg worked out at 40%. In addition, the “fold change (potency relative to reference compound)” value in experiment [3] is 0.02.
On the same counts, the results for `O=C(Nc1nnn[nH]1)c1cc(=O)c2cc(-c3nnn[nH]3)ccc2o1` are 0.1 µg/mL (≈ 0.307 µM), 70% and 0.85.
On the same counts, the results for `O=C(Nc1nnn[nH]1)c1ccc2occc(=O)c2c1` are 0.7 µg/mL (≈ 2.72 µM), 35% and 0.08.
On the same counts, the results for `Cc1c(C(=O)Nc2nnn[nH]2)oc2ccccc2c1=O` are 0.4 µg/mL (≈ 1.47 µM), 70% and 1.
As to `O=C(O)CCCNC(=O)c1cc(=O)c2ccccc2o1`, the EC50 in experiment [1] is above 18 µg/mL. Moreover, the inhibition in vivo at 1 mg/kg in experiment [2] worked out at 0%. Further, the “fold change (potency relative to reference compound)” value in experiment [3] is on record as below 0.005.
On the same counts, the results for `O=C(Nc1nnn[nH]1)c1cc2ccccc2c(=O)o1` are above 18 µg/mL, 0% and below 0.005.
The matching figures for `O=C(Nc1nc[nH]n1)c1cc(=O)c2ccccc2o1`: 5 µg/mL (≈ 19.5 µM), 0% and 0.002.
The matching figures for `O=C(Nc1nnn[nH]1)c1oc2ccccc2c(=O)c1N1CCOCC1`: above 18 µg/mL, 10% and below 0.005.
Take `O=C(O)c1ccc2occc(=O)c2c1`: the EC50 in experiment [1] was above 18 µg/mL. Moreover, in experiment [2], the inhibition in vivo at 1 mg/kg is 0%. Also, the “fold change (potency relative to reference compound)” value in experiment [3] is below 0.005.
On the same counts, the results for `O=C(Nc1nnn[nH]1)c1cccc2c(=O)c3ccccc3[nH]c12` are 0.65 µg/mL (≈ 2.12 µM), 90% and 0.14.
